# Screening data: PubChem, several laboratories
# A selection: hits, their analogues and other compounds. The true share with any hit is near 2.7%.
# NR1D1 modulator = modulates human Rev-erb alpha binding to DNA; P20393; Rev-erbα–FITC-DNA binding, fluorescence polarization, 90 min; activity, % at 10 µM; 0.79% of 370,000 active; AID 1259318;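 active = activity above about 14%, limit read from the data; passing the limit was not always enough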;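 note: 0% = DMSO wells with 35 nM protein and 100% = DMSO wells with 750 nM protein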
# NR2E3 ag-1 = agonists of human NR2E3 nuclear receptor. 0.35% of 360,000 active. inhibition of corepressor binding, % at 3.98 µM. CHO-S Gal4-NCOR/VP16-NR2E3 two-hybrid, luciferase;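 active = inhibition above the mean of all tested compounds plus 3 SD, cut at about 70% in these data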;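 note: 0% = DMSO with NR2E3 transfected cells and 100% = cells lacking NR2E3 construct; higher means lower luciferase signal from less NR2E3 corepressor binding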
# Target sequence (Q9Y5X4 whole entry, looked up, the tested form may be a part): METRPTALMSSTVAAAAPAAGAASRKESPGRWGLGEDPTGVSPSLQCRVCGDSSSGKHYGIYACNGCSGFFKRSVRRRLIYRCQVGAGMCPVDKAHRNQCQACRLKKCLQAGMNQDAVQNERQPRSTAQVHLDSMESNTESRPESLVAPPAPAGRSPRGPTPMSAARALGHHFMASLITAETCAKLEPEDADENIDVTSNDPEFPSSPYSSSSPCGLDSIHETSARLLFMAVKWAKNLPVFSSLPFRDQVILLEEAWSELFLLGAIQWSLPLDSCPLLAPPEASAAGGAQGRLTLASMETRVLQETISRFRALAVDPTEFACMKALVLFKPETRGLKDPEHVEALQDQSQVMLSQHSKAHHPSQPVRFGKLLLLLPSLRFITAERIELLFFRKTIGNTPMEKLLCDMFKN
# PG9 binder = small molecules binding HIV-1 gp120 antibody PG9; TR-FRET gp120-PG9 antibody binding; inhibition, % at 6.7 µM; 0.43% of 360,000 active; AID 624416; in the data active = inhibition above about 8.5%
# NR2E3 ag-2 = agonists of human nuclear receptor NR2E3 | GST-NR2E3/biotin-RetCOR TR-FRET, 1536-well | 0.12% of 320,000 active | inhibition of corepressor binding, % at 4.78 µM | Q9Y5X4;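 active = percent inhibition above the cutoff of mean plus 3 SD of all tested compounds, set per screening campaign, cut at about 20% in these data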;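 note: 0% = DMSO wells and 100% = biotin wells as full block of FRET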
#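 Format: 1536-well format; test system: GST-NR2E3 and biotin-RetCOR proteins; read-out basis: percent inhibition of TR-FRET ratio; timing: 5 h incubation at 4 °C; detection: time-resolved FRET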
# MC4R ag barr = agonists of human melanocortin 4 receptor (MC4R) beta-arrestin; 0.98% of 360,000 active; AID 540308; activation, % at 8.9 µM; P32245; U2OS MC4R beta-arrestin complementation, luminescence; percent of melanotan II response, DMSO zero;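 active = activation above a per-plate cutoff, the mean activation of sample wells on that plate plus 3 SD, cut at about 8% in these data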
# MC4R antagonist = blocks human MC4R cAMP signaling | P32245 | MC4R-expressing cells, MTII-stimulated cAMP, LANCE TR-FRET | inhibition, % at 6.5 µM | 0.48% of 360,000 active;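 active = inhibition above its plate's cutoff, the mean of tested wells on that plate plus 3 SD, cut at about 29% in these data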;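 note: 0% = Melanotan II alone and 100% = Melanotan II plus saturating MCL0020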
#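 Test system: U2OS cells stably expressing human melanocortin 4 receptor (MC4R); also added: Melanotan II challenge; compound: 6.5 µM single dose; timing: 30-min compound preincubation, 1-h Melanotan II challenge, 1-h detection, room temperature; signal: Eu-cAMP/anti-cAMP TR-FRET, emission 671 nm; repeats: one well per compound, no replicates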
# NR2E3 ag confirm = NR2E3 agonism confirmed in two-hybrid assay; shares compounds with NR2E3 ag-1; CHO-S mammalian two-hybrid NR2E3-NCOR, luciferase luminescence; inhibition, % at 3.98 µM; 51% of 2,300 active;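 active = average inhibition above a cutoff equal to the mean inhibition of all tested compounds plus one SD, cut at about 70% in these data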;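 note: 0% = DMSO in NR2E3 cells and 100% = DMSO in cells lacking NR2E3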
# GAL4-VP16 luc = counter-screen for NR2E3 agonists: GAL4-VP16 reporter inhibitors; shares compounds with NR2E3 ag-1; CHO-S GAL4-VP16 luciferase reporter, luminescence; inhibition, % at 3.98 µM; 29% of 2,300 active; AID 624379;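 active = mean inhibition above a cutoff equal to the average over all tested compounds plus one standard deviation, cut at about 70% in these data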;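 note: luciferase from a UAS reporter driven by GAL4-VP16 transactivation; 0% = DMSO with VP16-transfected cells and 100% = DMSO with cells lacking VP16; higher means less reporter light so more repression of VP16 activity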
# Starred values were filed as active, the others as inactive; . = not tested or not shown.
SMILES,NR1D1 modulator,NR2E3 ag-1,PG9 binder,NR2E3 ag-2,MC4R ag barr,MC4R antagonist,NR2E3 ag confirm,GAL4-VP16 luc
Cc1cc(N/C=C2\CCCCC2=O)no1,1,-1,1,-1,0,4,.,.
Cc1cccc2cc(CN(CC3CCCO3)C(=O)c3cccnc3)c3nnnn3c12 (centres undefined),4,-3,1,4,-1,2,.,.
Cc1ccc(NC(=S)/N=C(\N)Nc2nc(C)c3cc(C)ccc3n2)c(C)c1,-3,37,0,5,-1,-3,.,.
Cc1nc2c(-c3ccc(Cl)cc3)c(C)[nH]n2c(=O)c1Cc1ccccc1,-1,88*,-1,1,-4,-1,99*,57
NC(=O)CC(NC(=O)Cc1ccc(Cl)cc1)c1ccc(NC2CC3CCC2C3)c([N+](=O)[O-])c1 (centres undefined),8,98*,1,3,-1,2,-21,-7
Cc1ccc([C@H]2C(C(=O)O)=CC[C@@H](c3ccc(C(C)C)cc3)N2S(=O)(=O)c2ccc(C)cc2)cc1,-12,92*,1,.,0,3,51,36
COC(=O)c1ccc2c(=O)n(CCCCCC(=O)NCc3ccc4c(c3)OCO4)c(=O)[nH]c2c1,-5,5,2,0,-1,2,.,.
O=C(O)C1CCCCC1C(=O)Nc1ccc2c(c1)OCCO2 (centres undefined),1,63,1,4,1,8,6,-15
CC(=O)Nc1ccc(S(=O)(=O)N(Cc2ccccc2)C(C)C)cc1,0,11,1,2,-2,-4,.,.
CCN1/C(=C/c2sc(-c3ccccc3C)c[n+]2C)Sc2ccccc21,-1,90*,0,.,-4,-20,99*,85*
O=C(OCc1ccccc1)N(CCCCN(CCCNCc1ccccc1)C(=O)OCc1ccccc1)CCCNCc1ccccc1,-2,48,1,.,4,8,62,26
O=S1(=O)c2ccc(N3CCSCC3)cc2Oc2ccccc2CN1Cc1cn(Cc2ccc(C(F)(F)F)cc2)nn1,3,.,.,.,.,.,.,.
C=CCSC1=N/C(=C\c2ccsc2)C(=O)S1,7,10,-2,-2,-2,-6,.,.
Cc1c(C(C)NC(=O)c2cc(COc3cccc4cnccc34)on2)cnn1C (centres undefined),-2,72*,0,3,-3,7,53,61
COCCCNc1nc2ccccc2[nH]c1=O,1,-1,1,1,0,1,.,.
COc1cnc(-c2ccccn2)nc1N(C)C,-9,63,-3,1,-3,-4,52,-13
C/C(=N\NC(=S)NCCc1ccccc1)c1ccc(Cl)cc1,3,54,-3,-2,-2,-4,20,-25
CCCc1ccc(S(=O)(=O)N2CCN(C(C)C(=O)NCc3ccc(OC)cc3)CC2)cc1 (centres undefined),-5,49,-1,1,0,19,27,32
c1ccc(CCNc2nc(-c3ccccn3)nc3ccccc23)cc1,4,103*,-4,0,0,14,100*,85*
O=C(Nc1ccccn1)c1cc(-c2cccnc2)nc2ccc(Br)cc12,13,-11,5,9,7,5,.,.
O=C(CNCCc1ccc(F)cc1)Nc1cc(F)ccc1F,9,1,-2,1,2,3,.,.
Cc1c(C(=O)NCc2ccc(C(C)C)cc2)sc(=O)n1Cc1ccc(S(=O)(=O)N(C)C)cc1,-2,74*,1,.,0,23,87*,80*
OC(c1ccc(F)cc1)c1nc(-c2ccncc2)cs1 (centres undefined),8,79*,0,.,2,14,83*,71*
Cc1cc(C)cc(C(=O)OCCN(C)C2CN(Cc3cn(Cc4cccc(F)c4)nn3)S(=O)(=O)C2)c1 (centres undefined),-1,.,.,.,.,.,.,.
O=C(CN(Cc1ccco1)S(=O)(=O)c1cccs1)Nc1ccccc1C(F)(F)F,4,-37,0,3,2,11,.,.
SMILES,NR1D1 modulator,NR2E3 ag-1,PG9 binder,NR2E3 ag-2,MC4R ag barr,MC4R antagonist,NR2E3 ag confirm,GAL4-VP16 luc
COc1ccccc1CNc1nc(Nc2ccc(C)cc2C)c2sccc2n1,3,59,-2,.,0,1,65,52
CCOC(=O)C1CCN(C(=O)C2CCCN(S(=O)(=O)c3ccc(OCC)c(Cl)c3)C2)CC1 (centres undefined),-1,70,-3,-2,-2,9,21,51
CCc1ccc(CN(C)C(=O)c2cc(COc3cccc4cnccc34)on2)cc1,-1,108*,0,4,-1,7,98*,89*
COc1cc(/C=C2\COC/C(=C\c3ccc(O)c(OC)c3)C2=O)ccc1O,-2,15,-7,-2,8,8,.,.
CC(C)CCNC(=O)CN(Cc1ccco1)C(=O)c1snc(C(N)=O)c1N,0,49,0,-2,7,2,4,7
COc1cc(/C=C/c2ccccc2)cc(OC)c1,0,-11,-2,.,-2,2,.,.
O=C(CSc1ccc(C(F)(F)F)cc1[N+](=O)[O-])N1CCOCC1,4,19,-1,2,-1,4,.,.
O=C(COc1ccc(Br)cc1CO)Nc1ccc(S(=O)(=O)N2CCCCC2)cc1,0,4,-1,1,1,12,.,.
O=S(=O)(NCc1ccccc1)c1ccc(-c2cnc(C3CC3)o2)cc1,-7,18,-1,-2,2,-1,.,.
Cc1ccc(CN2CC(C(=O)Nc3nc(C)cs3)CC2=O)cc1 (centres undefined),2,9,-2,.,1,21,.,.
COc1ccc(N(CC(=O)NCc2ccccc2Cl)S(=O)(=O)c2c(C)n[nH]c2C)cc1,12,-9,1,1,-1,4,.,.
O=C(NCc1ccccc1Cl)c1cc(C(=O)C2CC2)c[nH]1,2,51,1,1,-2,2,41,27
O=C(Nc1ccc(F)cc1F)c1c(C(F)(F)F)ccnc1Oc1ccccc1,-4,-9,-2,-3,2,1,.,.
COC(=O)c1ccccc1NC(=O)CN1CCC(n2nnc3cc(C(F)(F)F)ccc32)CC1,-2,-22,-1,2,3,9,.,.
Cc1nn(Cc2ccc(Cl)c(Cl)c2)c(C)c1NC(=O)c1sc2ccccc2c1Cl,19,51,1,0,-1,-8,57,29
COC(OC)c1ccnc(-c2ccc(OC(C)=O)cc2)n1,-8,-7,0,0,-3,9,.,.
Cc1ccc(C(=O)Nc2cccc(C(=O)NCc3ccco3)c2)cc1,-4,56,-3,0,-2,5,19,-4
Oc1ccc(Cl)cc1Sc1cc(Cl)ccc1O,-8,61,-2,.,1,9,100*,66
